Experimental data from paper PMC10760106 (bioRxiv, 2023).
Blank lines part the entries; values can stand above or below the compound they belong to.

Key:
[1] = test system: HiBiT F3 in ARPE-19 cells; assay: non-HTS extracellular/intracellular HiBiT F3 assay; type: cell-based, human; conditions: for HiBiT F3 secretion (extracellular) / intracellular HiBiT F3 levels: dose-responsive, ARPE-19
In short: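 HiBiT F3 ARPE-19 cells were plated at 200,000 cells/mL, and test compound in medium was added the next day. Treatment lasted 72 h or 1 week, with medium and compound renewed after 96 h for 1-week wells. For intracellular signal, cells were washed in HBSS and lysed 5 min with shaking in lytic buffer containing LgBiT (1:100) and substrate (1:50). Luminescence was read on 40 μL of lysate.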

[2] = test system: HiBiT F3 ARPE-19 cells (fibulin-3 production); assay: HTS whole-well HiBiT F3 assay; type: cell-based, human; conditions: 0.2 nM – 50 μM, 24 h
In short: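 Genome-edited heterogeneous ARPE-19 cells (2xFLAG-VS-HiBiT inserted after Ser16 of F3) were seeded at ~5,000 cells/well in 384-well plates and grown 24 h at 37°C. Medium was exchanged, and test compound in 0.1% DMSO was applied for 24 h. Plates were cooled 20 min at RT, then received a lytic buffer master mix with LgBiT (1:100) and lytic substrate (1:50). After 5 min shaking, whole-well luminescence was read.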

HiBiT F3 ARPE-19 cells = assay: Cell Titer Glo 2.0 viability counter screen; type: cell-based, human; conditions: 1.66 and 5 μM, 48 h
[3] = test system: HiBiT F3 in primary human dermal fibroblasts; assay: HiBiT F3 assay in primary dermal fibroblasts; type: cell-based; conditions: 72 h, dose-responsive
MMP2 = MMP2 zymography; type: cell-based, human; conditions: 1 μM, 1 week, HiBiT WT F3 and R345W F3 cells
In short: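 HiBiT WT or R345W F3 ARPE-19 cells were grown on polyester transwells in serum-free medium for 1 week, then treated 1 week with 1 μM test compound or 0.1% DMSO. Apical and basal media went in non-reducing SDS buffer onto 10% gelatin gels (140 V, 90 min). Gels were renatured 30 min at RT, developed 30 min at RT, then overnight at 37°C in fresh developing buffer. Coomassie R-250 staining and densitometry followed.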

[4] = test system: HiBiT F5 in ARPE-19 cells; assay: HiBiT fibulin-5; type: cell-based, human
[5] = test system: secreted proteome of HiBiT ARPE-19 cells; assay: secreted proteome visualization and mass spectrometry; type: cell-based, human
[6] = test system: HiBiT WT F3 and HiBiT R345W F3 ARPE-19 cells; assay: extracellular HiBiT assay on transwells, WT and R345W F3; type: cell-based, human; conditions: 1 μM, 1 week, serum-free
In short: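 Cells carried HiBiT-tagged WT or R345W F3 in ARPE-19, with R345W made by knock-in in clonal cells. They were seeded on polyester transwells (~100,000/well for 12-well, ~30,000/well for 24-well) and switched to serum-free medium the next day, with changes every 3–4 days. After 1 week, cells were treated 1 week with 1 μM test compound or 0.1% DMSO in serum-free medium. Apical and basal media were then assayed for extracellular HiBiT luminescence.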

[7] = test system: HiBiT mouse F3 in NIH-3T3 cells; assay: HiBiT F3 assay in NIH-3T3 fibroblasts; type: cell-based; conditions: NIH-3T3 mouse cells, 72 h
[8] = preclinical neurological disorder studies; ref [61]; cited from earlier work
[9] = test system: transcriptome of HiBiT F3 ARPE-19 cells; assay: bulk RNAseq; type: cell-based, human; conditions: 1 μM, 1 week
In short: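 The next day, 1 μM test compound or DMSO (1:1000) was added, with a media change at 96 h. Total RNA was extracted 7 days after treatment start and stored at −80°C. PCR-amplified libraries were bead-purified and quality-checked on a Bioanalyzer before sequencing.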

[10] = test system: TCF-dependent Wnt signaling in HiBiT F3 ARPE-19 cells; assay: 7xTCF reporter; type: cell-based, human; conditions: 1 μM, one week, 7TFP cells
[11] = test system: BLamD in R345W+/+ knockin mice; assay: basal laminar deposit; type: in vivo, mouse; conditions: treated mice (30/720 FOV), 25 mg/kg i.p., 1 mo; untreated 14.205%
ARPE-19 cells = assay: lactate dehydrogenase; type: cell-based, human
In short: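 Test compound was applied to ARPE-19 cells for 72 h or 1 week. Media were spun at 1,000 RPM for 5 min. In technical triplicate, 50 μL of cleared medium was mixed with an equal volume of LDH reaction buffer for 30 min at 37°C. DMSO-treated medium served as control, and lysis buffer-treated cells served as positive control.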

[12] = CHIR PK experiment with LC-MS/MS; type: in vivo, mouse
In short: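 C57BL/6J mice (three per time point, at least one male and one female) received 25 mg/kg i.p. of test compound. It was given as 5 mg/mL in 2% DMSO/5.7% Captisol in PBS. Tissues were collected at 0, 30, 180, 360, 960 and 1440 min under isoflurane, and retina and liver were homogenized in PBS. […] Eye level was estimated from a vitreous volume of ~4.4 μL.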

[13] = both, C57BL/6J, mouse, eye, ip, 25 mg/kg
[14] = both, C57BL/6J, mouse, liver, ip, 25 mg/kg
[15] = both, C57BL/6J, mouse, plasma, ip, 25 mg/kg
[16] = both, C57BL/6J, mouse, retina, ip, 25 mg/kg

Compound: 6-bromoindirubin-3-oxime [BIO]
HiBiT F3 secretion (extracellular) ([1]; 72 h): significantly reduced
intracellular HiBiT F3 levels ([1]; 72 h): significantly reduced

Compound: CN1CCN(S(=O)(=O)c2ccc(-c3cnc(N)c(C(=O)Nc4cccnc4)n3)cc2)CC1 [AZD2858]
dose-response confirmation of HiBiT F3 reduction [2]: demonstrated dose-responsiveness
cytotoxicity profile (HiBiT F3 ARPE-19 cells): favorable cytotoxicity profiles

Compound: Cc1c[nH]c(-c2cnc(NCCNc3ccc(C#N)cn3)nc2-c2ccc(Cl)cc2Cl)n1 [CHIR99021]
intracellular HiBiT F3 [3]: significantly reduced
secreted HiBiT F3 [3]: significantly reduced
reduction of MMP2 levels in apical media (MMP2): 16-17%
reduction of MMP2 levels in basal media (MMP2): 29-31%
secreted F5 ([4]; 72 h, all concentrations used): dose-responsive reduction
F5 secretion ([4]; week-long treatment, only at 1 and 10 μM): significantly reduced
total protein secretion (SDS-PAGE of concentrated media) ([5]; 10 μM): clear increase
banding pattern or intensity of secreted protein ([5]; 0.1 or 1 μM): relatively little detectable change
apically and basally secreted HiBiT WT F3 and HiBiT R345W F3 [6]: significantly reduced
F3 production [7]: reduced F3 production
blood-brain barrier crossing [8]: can cross the blood-brain barrier
PEDF (SERPINF1) in proteomics and RNAseq datasets [9]: significantly upregulated
transcripts of TYR and TYRP1 [9]: significantly upregulated
TCF activation (FLuc) [10]: without triggering TCF activation
FOVs containing deposits (BLamDs) [11]: 4.167%
reduction of F3 secretion ([1]; 1 μM, one week): 49.9 ± 7.0%
reduction of HiBiT F3 secretion ([1]; 10 μM, 72 h): up to 76%
HiBiT F3 secretion (extracellular) ([1]; 72 h): significantly reduced
intracellular HiBiT F3 levels ([1]; 72 h): significantly reduced
toxicity by LDH release (ARPE-19 cells; 72 h): non-toxic
cell death by LDH release (ARPE-19 cells; prolonged low level, one week): does not increase cell death
estimated peak concentration of CHIR in the eye ([12]; after 30 min, 25 mg/kg i.p., based on vitreous volume ~4.4 μL): ~ 1.3 μM
concentration at 3 h [12, 13]: ~1100 nM
concentration at 6 h [12, 13]: 364 nM
concentration at 24 h [12, 13]: 151 nM
Cmax [12, 14]: 33300 ng/g
Tmax [12, 14]: 0.5 h
concentration at 30 min [12, 14]: 33300 ng/g
concentration at 180 min [12, 14]: 4680 ng/g
concentration at 360 min [12, 14]: 1160 ng/g
concentration at 960 min [12, 14]: 6.1 ng/g
concentration at 1440 min [12, 14]: 5.2 ng/g
half-life [12, 14]: 2 h
MRT ([12]; both, C57BL/6J, mouse, liver, ip, 25 mg/kg, MRT, 25 mpk IP): 1.57 h
AUC(0-t) [12, 15]: 15500 ng·h/mL
CL/F [12, 15]: 27 mL/min/kg
Cmax [12, 15]: 9250 ng/mL
Tmax [12, 15]: 0.5 h
concentration at 30 min [12, 15]: 9250 ng/mL
concentration at 180 min [12, 15]: 490 ng/mL
concentration at 360 min [12, 15]: 41 ng/mL
concentration at 960 min [12, 15]: 0.3 ng/mL
concentration at 1440 min [12, 15]: 0.4 ng/mL
half-life [12, 15]: 1.97 h
MRT ([12]; both, C57BL/6J, mouse, plasma, ip, 25 mg/kg, MRT, 25 mpk IP): 0.817 h
Cmax [12, 16]: 527 ng/g
Tmax [12, 16]: 0.5 h
concentration at 30 min [12, 16]: 527 ng/g
concentration at 180 min [12, 16]: 434 ng/g
concentration at 360 min [12, 16]: 148 ng/g
concentration at 960 min [12, 16]: 41 ng/g
concentration at 1440 min [12, 16]: 61 ng/g
half-life [12, 16]: 6.75 h
MRT ([12]; both, C57BL/6J, mouse, retina, ip, 25 mg/kg, MRT, 25 mpk IP): 6.05 h
AUClast ([12]; liver, 25 mpk IP, mouse): 4,231,688 ± 272,680 min*ng/g
Vz_F ([12]; plasma, 25 mpk IP, mouse): 4.586 L/kg
AUClast ([12]; retina, 25 mpk IP, mouse): 213,348 ± 17,725 min*ng/g
MRT ([12]; retina, 25 mpk IP, mouse, 25 mg/kg): 6.03 h

Tmax ([12]; liver, 25 mpk IP, mouse): 0.5 h
Tmax ([12]; plasma, 25 mpk IP, mouse): 0.5 h
Tmax ([12]; retina, 25 mpk IP, mouse): 0.5 h
Compound: Cc1cnc(-c2cnc(NCCNc3ccc(C#N)cn3)nc2-c2ccc(Cl)cc2Cl)[nH]1.Cl.Cl.Cl [CHIR trihydrochloride]

Compound: [Cl-].[Li+] [LiCl, lithium chloride]
HiBiT F3 secretion (extracellular) ([1]; 72 h): significantly reduced
intracellular HiBiT F3 levels ([1]; 72 h): significantly reduced
